TPT1 inhibitor = inhibitors of Candida albicans tRNA 2'-phosphotransferase TPT1. AID 1962. inhibition, % at 5 µM. 300,000 tested, 0.81% active. recombinant caTPT1, FP RNA substrate dephosphorylation;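 active = inhibition above the mean of all tested compounds plus 3 SD, set per screening campaign, cut at about 24% in these data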;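 note: plate controls were DMSO alone for no effect and ferristatin control at 100 nM for full effect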
IDE cell inh = inhibitors of human insulin-degrading enzyme in cells; P14735; HEK cells, FAbetaB cleavage, fluorescence polarization; inhibition, % at 5.59 µM; 320,000 tested, 0.41% active; AID 434962;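 active = percent inhibition above the average of all tested compounds plus 3 SD, set per screening campaign, cut at about 16% in these data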;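 note: IDE supplied by intact live HEK cells; FP after avidin binding of uncleaved biotin substrate so inhibition keeps polarization high; 0% = DMSO wells and 100% = 60 µM reference IDE inhibitor Ii1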
HNF4A DNA FP = change in binding of human HNF4 alpha to DNA; 360,000 tested, 0.3% active; HNF4a-FITC DNA binding, fluorescence polarization, 1 h; P41235; AID 1224865; activity change, % at 10 µM; in the data active = activity change above about 30%, passing the limit was not always enough
Target sequence (P41235 whole entry, looked up): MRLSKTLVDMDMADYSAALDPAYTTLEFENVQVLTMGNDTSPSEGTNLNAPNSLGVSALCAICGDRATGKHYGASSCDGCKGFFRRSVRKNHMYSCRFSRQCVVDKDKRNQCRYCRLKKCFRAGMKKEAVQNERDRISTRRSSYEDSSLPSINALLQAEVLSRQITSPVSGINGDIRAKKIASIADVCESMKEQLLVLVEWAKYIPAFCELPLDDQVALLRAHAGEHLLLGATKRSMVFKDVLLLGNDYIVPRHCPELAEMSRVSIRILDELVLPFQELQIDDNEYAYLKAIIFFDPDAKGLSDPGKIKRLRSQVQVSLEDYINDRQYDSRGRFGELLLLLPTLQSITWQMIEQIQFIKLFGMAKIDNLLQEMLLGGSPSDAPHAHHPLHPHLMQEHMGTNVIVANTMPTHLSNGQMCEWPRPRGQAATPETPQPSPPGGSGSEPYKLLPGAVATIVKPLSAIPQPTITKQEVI
Rpn11 block = inhibitors of human proteasome Rpn11; O00487; human 26S proteasome, Ub4-pepOG fluorescence polarization; 20S core pre-blocked with epoxomicin; inhibition, % at 20 µM; 360,000 tested, 0.59% active;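 active = inhibition at 20 µM, scaled to each plate's controls, above about 33%, limit read from the data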
IDE cell activ = activators of human insulin-degrading enzyme in cells; activation, % at 5.96 µM; P14735; HEK cells, FAbeta-B cleavage, fluorescence polarization; 0% vehicle, 100% cell-free pure enzyme wells; 340,000 tested, 0.073% active;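 active = activation above the mean of all tested compounds plus 3 SD, set per screening campaign, cut at about 17% in these data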
CSN inh = blocks human CSN-mediated cullin deneddylation | Q92905 | 360,000 tested, 0.38% active | inhibition, % at 12.5 µM | Purified CSN, SCF-Nedd8-OG deneddylation, fluorescence polarization;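 active = pattern-corrected inhibition above about 35%, with an unprinted fluorescence ratio check between 0.5 and 1.5, limit read from the data, passing the limit was not always enough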;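 note: 0% = enzyme with substrate and 100% = substrate without enzyme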
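Schedule: reaction 90 min, room temperature / Assay system: HEK293T-derived human Csn5 enzyme / Input: Csn5 at 0.24 nM final / Measure: inhibition of Csn5 cleavage, % / Control set: substrate-only high control, full reaction low control / Technique: fluorescence polarization of the substrate / Buffer or medium: Tris/NaCl/DTT buffer, pH 7.5 / Reagent: SCFSkp2-Nedd8OG substrate at 10 nM final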
TPT1 inh confirm = TPT1 (C. albicans) inhibition, confirmation; shares compounds with TPT1 inhibitor; AID 2149; 2,400 tested, 74% active; inhibition, % at 5 µM; recombinant caTPT1, fluorescence polarization, RNase T1 coupled;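 active = inhibition above the primary screen limit, the mean inhibition of all tested compounds plus 3 SD, cut at about 25% in these data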
RNase T1 counter = counter-screen for TPT1 inhibitors: inhibitors of Aspergillus oryzae RNase T1 | shares compounds with TPT1 inhibitor | RNase T1 cleavage, fluorescence polarization, 1536-well | inhibition, % at 5 µM | 2,400 tested, 83% active | AID 2153;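 active = inhibition above the solvent-only control well mean plus 3 SD, limit set per screening run, cut at about 23% in these data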;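 note: plate controls were DMSO wells with enzyme for no effect and wells without RNase T1 for full effect; inhibitors block cleavage so intact labeled substrate keeps polarization high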
Target sequence (P00651 whole entry, looked up): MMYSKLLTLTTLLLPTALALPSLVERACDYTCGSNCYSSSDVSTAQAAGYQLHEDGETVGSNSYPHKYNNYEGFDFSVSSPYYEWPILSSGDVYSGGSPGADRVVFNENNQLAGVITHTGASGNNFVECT
The depositor's hits bear a star; / = no result given; ! = not confirmed by another sample. This is a sample that favours compounds with a hit; in the whole collection about 1.7% have one here.

SMILES	TPT1 inhibitor	IDE cell inh	HNF4A DNA FP	Rpn11 block	IDE cell activ	CSN inh	others
Cc1ccsc1C(=O)C1CCCN(Cc2cnc(N3CCOCC3)s2)C1 (stereo unspecified)	4.4	-0.8	-1.4	-3.8	3.9	101.2*
CNS(=O)(=O)c1ccc(N=Cc2c(O)n(-c3ccccc3)c(=O)[nH]c2=O)cc1	28.0*	3.4	-0.3	3.2	0.0	6.8	TPT1 inh confirm=16.8;RNase T1 counter=25.1*
CN1C(=O)C(=Cc2ccc(N3CCCCCC3)o2)C(=O)N(C)C1=S	139.7*	11.9	148.5	/	-26.9	164.2	TPT1 inh confirm=118.4*;RNase T1 counter=121.5*
CC(=O)O[C@H]1CCC2C3CC[C@H]4[C@@H](O)[C@H](O)CC[C@]4(C)C3CC[C@@]21C (stereo partly specified)	/	/	-6.5	0.3	-1.4	-4.7
N=Cc1c(O)n(-c2cccc(Cl)c2)c(=O)[nH]c1=O	5.2	6.0	3.1	-1.0	1.0	3.8
Cc1ccc(Sc2ccc(C=C3C(=O)N(C)C(=O)N(C)C3=O)o2)cc1	5.9	-0.2	-0.2	4.6	-14.3	-5.5
CCOC(=O)[C@]12Cc3ccccc3[C@H]1N(CCC(=O)OC)C(=O)c1cc(OC)ccc12	/	/	2.8	/	/	-5.6
Cc1ccc(N2C(=O)NC(=O)/C(=C/C=C/c3ccco3)C2=O)cc1	27.6*	8.4	7.4	39.2	-10.9	31.2	TPT1 inh confirm=35.0*;RNase T1 counter=52.4*
C=CCn1c(O)c(C=Nc2ccc(N(CC)CC)cc2)c(=O)[nH]c1=O	23.1	-4.4	7.8	13.6	-2.3	6.3
O=c1c(C=NCc2cccs2)c(O)n(C2CCCCC2)c(=O)n1C1CCCCC1	2.0	1.1	-5.7	-14.5	4.8	-1.5
N#CC(C#N)=Cc1ccc(O)c(O)c1	-1.2	-0.1	-4.1	-3.4	7.1	5.0
Cc1cccc(C)c1OP(N)(=O)Oc1c(C)cccc1C	-1.1	4.1	-5.4	-3.7	8.6	-8.1
CN1C(=O)C(=CN2CCN(C(=O)c3ccco3)CC2)C(=O)N(C)C1=S	9.8	-2.3	5.0	16.1	4.2	3.4
N#Cc1c(/N=C/c2ccc(O)cc2O)sc2c1C1CCN2CC1	65.0*	7.2	40.4*	38.3	-14.6	33.2	TPT1 inh confirm=106.3*;RNase T1 counter=107.3*
O=C(Nc1ccc(F)cc1)N1Cc2ccccc2-n2nncc2C1	/	/	-6.6	9.9	/	2.9
C=C1C(O)[C@@H]2O[C@]3(CC[C@H](/C=C/C(C)[C@@H]4CC(C)=CC5(O[C@H](C[C@@](C)(O)C(=O)O)CCC5O)O4)O3)CC[C@H]2O[C@@H]1C(O)CC(C)[C@H]1OC2(CCCCO2)CCC1C (stereo partly specified)	/	3.0	/	/	/	/
NC(=S)/N=C/c1c(O)[nH]c(=O)[nH]c1=O	16.2	0.8	1.7	11.6	6.9	8.3
N#CC(C#N)=Cc1ccc(-c2ccccc2)o1	36.7*	0.1	/	/	/	/	TPT1 inh confirm=36.1*;RNase T1 counter=64.2*
O=c1[nH]c2ccccc2n1C1CCN(C(CCc2ccccc2)c2nnnn2C2CCCC2)CC1 (stereo unspecified)	/	/	1.5	7.1	/	106.4*
Cn1cccc1/C=C1/C(=O)NC(=O)N(Cc2ccccc2)C1=O	14.0	12.3	4.4	9.1	-1.5	3.5
CCC(c1nnnn1C1CCCCC1)N1CCC2(CC1)C(=O)NCN2c1ccccc1 (stereo unspecified)	/	/	2.9	-4.7	/	-2.3
O=C1NC(=O)N(Cc2ccco2)C(=O)/C1=C/c1cccn1CCOc1ccccc1Cl	11.8	8.2	-9.3	6.3	-7.3	21.9
CC[C@H]1c2ccccc2[C@@H]2CC[C@H]1N2c1ccccc1	/	/	1.9	/	/	-2.5
CCCCn1nnnc1C(c1cccs1)N1CCC2(CC1)C(=O)NCN2c1ccccc1 (stereo unspecified)	/	/	3.0	-2.1	/	3.5
CC(C)n1c(=O)c(C=Nc2ccc(S(N)(=O)=O)cc2)c(O)n(Cc2ccco2)c1=O	42.4*	13.8	4.9	27.9	5.2	4.6	TPT1 inh confirm=12.4;RNase T1 counter=19.7
SMILES	TPT1 inhibitor	IDE cell inh	HNF4A DNA FP	Rpn11 block	IDE cell activ	CSN inh	others
O=C1NC(=O)N(c2ccccc2)C(=O)/C1=C\C=C\c1ccccc1	11.4	-0.3	-3.0	-0.8	/	0.7
CC1CN1P(=S)(c1ccccc1)N1CC1C (stereo unspecified)	/	/	-3.5	-5.8	-0.4	-1.9
CCC(C)N1C(=O)/C(=C/c2ccc3c(c2)CCN3CCCCl)C(=O)NC1=S (stereo unspecified)	40.6*	-2.3	-9.9	/	-0.9	21.7	TPT1 inh confirm=56.4*;RNase T1 counter=71.9*
O=C(c1ccccc1)C1NC1c1ccccc1 (stereo unspecified)	-3.2	3.0	-2.5	1.0	19.7*	-2.9
C=C1C(=O)OC2CCN3CC=C(COC(=O)C(C)(O)C4(CO4)C1C)C23 (stereo unspecified)	/	/	-0.5	-2.3	/	-0.7
N#CC(C#N)=Cc1ccc(N2CCCC2)cc1	62.5*	8.6	15.5	23.5	-9.9	10.3	TPT1 inh confirm=69.1*;RNase T1 counter=84.4*
NS(=O)(=O)c1ccc(-c2ccc(C=C3C(=O)NC(=S)NC3=O)o2)cc1	36.2*	-0.9	/	/	/	/
CCN(CC)c1ccc(N=Cc2c(O)n(-c3ccc(Cl)cc3)c(=O)[nH]c2=O)cc1	27.0*	4.8	45.4	/	0.5	48.7	TPT1 inh confirm=57.8*;RNase T1 counter=71.9*
O=c1[nH]c(=O)n(-c2cccc(Cl)c2)c(O)c1/C=N/c1ccccn1	30.0*	9.3	10.7	9.9	6.1	2.5	TPT1 inh confirm=18.3;RNase T1 counter=24.2*
CC1OC(OC2C=C3CCC4C(CCC5(C)C(c6ccc(=O)oc6)CCC45O)C3(C)CC2)C(O)C(OC2OC(CO)C(O)C(O)C2O)C1O (stereo unspecified)	/	/	-0.1	-2.7	-3.9	2.0
O=C1NC(=O)N(Cc2ccccc2)C(=O)/C1=C\N1CCCc2ccccc21	28.9*	12.0	0.3	20.7	-48.2	6.8	TPT1 inh confirm=14.5;RNase T1 counter=20.9
O=c1[nH]c(O)c(C=Nc2ccccc2Oc2ccccc2)c(=O)[nH]1	0.0	-1.6	4.2	18.8	-1.0	47.7*
Cn1cccc1/C=C1\C(=O)NC(=O)N(Cc2ccccc2)C1=O	24.9*	0.3	26.2	10.5	3.2	0.1	TPT1 inh confirm=21.7;RNase T1 counter=33.8*
O=c1[nH]c2ccccc2n1C1CCN(C(c2cccs2)c2nnnn2-c2ccc3c(c2)OCCO3)CC1 (stereo unspecified)	/	/	0.8	2.5	/	1.7
Cc1ccccc1-n1c(O)c(/C=N/c2nccs2)c(=O)[nH]c1=O	28.2*!	1.2	2.8	7.0	2.6	-1.6	TPT1 inh confirm=17.8;RNase T1 counter=26.4*
c1ccc(C2CC3CC4(CCCC4)N2O3)cc1 (stereo unspecified)	0.2	-0.7	-3.8	-3.3	18.2*	1.6
CCCCn1c(N)c(C(=O)NCCN2CCOCC2)c2nc3ccccc3nc21	4.1	1.6	2.4	18.1	2.8	36.5*
CCN1C(=O)CC(=O)N(CC)C1=S	/	/	1.1	16.1	/	-3.9
COc1cc(/C=C2\C(=O)NC(=O)N(c3ccc(C)cc3)C2=O)cc(OC)c1O	30.6*	4.1	2.2	5.4	-1.9	1.1	TPT1 inh confirm=11.9;RNase T1 counter=18.9
